Measurements from ChEMBL document CHEMBL1123588, “Synthesis and antisecretory and antiulcer activities of derivatives and analogues of 2-(2-pyridyl)tetrahydrothiophene-2-carbothioamide” (1987).

How the values were obtained:
[1] = tested on: Rattus norvegicus; assay: Antiulcer activity against restraint-induced gastric erosions in rats, following 100 mg/kg p.o. administration.; format: functional, Stomach; conditions: route oral
Method in brief: (§1)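 Restraint-stress erosions (Rossi): female OFA rats, 150–175 g, six per group, fasted 24 h. Oral dose in 10% gum arabic (5 mL/kg) 1 h before restraint in wire-netting cages. Rats killed 24 h later and gastric mucosal erosions assessed. A rat counted protected with no erosion; read-out is % protected rats.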

[2] = tested on: Rattus norvegicus; assay: Antisecretory activity against histamine stimulated gastric acid secretion in Shay rats by peroral administration of 30 mg /kg was determined; format: functional; conditions: Stomach, po
Method in brief: (§2)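 Female OFA rats, 150–175 g, six per group, fasted 24 h with water allowed. Dose given orally in 10% gum arabic (5 mL/kg) 1 h before histamine 100 mg/kg sc. Promethazine 10 mg/kg ip 30 min before histamine; pylorus ligated under chloral hydrate 30 min after. Juice collected 2 h, titrated with 0.1 N NaOH. Acid output compared with controls by Student's t test.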

[3] = species: Rattus norvegicus; assay: Antisecretory activity against histamine stimulated gastric acid secretion in Shay rats expressed as ED50; format: functional; conditions: Stomach
Method in brief: (§3)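 Histamine-stimulated Shay rats: females (OFA, 150–175 g, n=6/group), fasted 24 h. Oral dosing in 10% gum arabic, 1 h pre-histamine (100 mg/kg sc), promethazine 10 mg/kg ip pretreatment. Pylorus ligation under chloral hydrate; 2 h gastric juice titrated with 0.1 N NaOH. Lower doses tested when 30 mg/kg gave >80% inhibition; ED50 from regression line.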

[4] = species: Rattus norvegicus; assay: Antiulcer activity by protection of restraint-induced gastric erosions in rats, by using the technique of Rossi was determined at peroral dose of; format: functional, Stomach; method in brief: as §1
[5] = tested on: Rattus norvegicus; assay: Antiulcer activity by protection of restraint-induced gastric erosions in rats, by using the technique of Rossi was determined at peroral dose of 10 mg/kg; format: functional, Stomach; conditions: route oral; method in brief: as §1
[6] = species: Rattus norvegicus; assay: Antisecretory activity against histamine stimulated gastric acid secretion in Shay rats expressed as ED50 value ranges from (1-2.6); format: functional; conditions: Stomach; method in brief: as §3
[7] = species: Rattus norvegicus; assay: Antisecretory activity against histamine stimulated gastric acid secretion in Shay rats expressed as ED50 value ranges from (1.7-17.4); format: functional; conditions: Stomach; method in brief: as §3
[8] = tested on: Rattus norvegicus; assay: Antiulcer activity by protection of restraint-induced gastric erosions in rats, by using the technique of Rossi was determined at peroral dose of 5 mg/kg; format: functional, Stomach; conditions: route oral; method in brief: as §1
[9] = tested on: Rattus norvegicus; assay: Antisecretory activity against histamine stimulated gastric acid secretion in Shay rats by peroral administration of 30 mg /kg was determined: activity not statistically significant; format: functional; conditions: Stomach, po; method in brief: as §2
[10] = species: Rattus norvegicus; assay: Antisecretory activity against histamine stimulated gastric acid secretion in Shay rats expressed as ED50; value ranges from(0.5-22.3).; format: functional; conditions: Stomach; method in brief: as §3
[11] = tested on: Rattus norvegicus; assay: Antisecretory activity against histamine stimulated gastric acid secretion in Shay rats by peroral administration of 30 mg /kg was determined :activity not statistically significant; format: functional; conditions: Stomach, po; method in brief: as §2
[12] = tested on: Rattus norvegicus; assay: Antiulcer activity by protection of restraint-induced gastric erosions in rats, by using the technique of Rossi was determined at peroral dose of 30 mg/kg; format: functional, Stomach; conditions: route oral; method in brief: as §1
[13] = species: Rattus norvegicus; assay: Antisecretory activity against histamine stimulated gastric acid secretion in Shay rats expressed as ED50 value ranges from (2.5-12.1); format: functional; conditions: Stomach; method in brief: as §3
[14] = species: Rattus norvegicus; assay: Antisecretory activity against histamine stimulated gastric acid secretion in Shay rats expressed as ED50 value ranges from (1.3-7.1); format: functional; conditions: Stomach; method in brief: as §3
[15] = species: Rattus norvegicus; assay: Antisecretory activity against histamine stimulated gastric acid secretion in Shay rats expressed as ED50; value ranges from (1.0-6.5); format: functional; conditions: Stomach; method in brief: as §3
[16] = species: Rattus norvegicus; assay: Antisecretory activity against histamine stimulated gastric acid secretion in Shay rats expressed as ED50; value ranges from (0.1-2.2); format: functional; conditions: Stomach; method in brief: as §3
[17] = tested on: Rattus norvegicus; assay: Antiulcer activity by protection of restraint-induced gastric erosions in rats, by using the technique of Rossi was determined at peroral dose of 4.5 mg/kg; format: functional, Stomach; conditions: route oral; method in brief: as §1
[18] = species: Rattus norvegicus; assay: Antisecretory activity against histamine stimulated gastric acid secretion in Shay rats expressed as ED50 value ranges from (2.7-12.3); format: functional; conditions: Stomach; method in brief: as §3
[19] = species: Rattus norvegicus; assay: Antisecretory activity against histamine stimulated gastric acid secretion in Shay rats expressed as ED50; value ranges from (0.5-2); format: functional; conditions: Stomach; method in brief: as §3
[20] = species: Rattus norvegicus; assay: animal or person; conditions: Stomach
[21] = species: Rattus norvegicus; assay: Antisecretory activity against histamine stimulated gastric acid secretion in Shay rats expressed as ED50 value ranges from (0.8-2.8); format: functional; conditions: Stomach; method in brief: as §3
[22] = species: Rattus norvegicus; assay: Antisecretory activity against histamine stimulated gastric acid secretion in Shay rats expressed as ED50 value ranges from (0.1-1.3); format: functional; conditions: Stomach; method in brief: as §3
[23] = species: Rattus norvegicus; assay: Antiulcer activity against histamine stimulated gastric acid secretion in Shay rats expressed as ED50; format: functional; conditions: Stomach
[24] = species: Rattus norvegicus; assay: Antisecretory activity against histamine stimulated gastric acid secretion in Shay rats expressed as ED50 value ranges from (0.6-3.8); format: functional; conditions: Stomach; method in brief: as §3

CN(C)C(=S)C1(c2ccccn2)CCCS1 (centres undefined)
Protection [1]: 83%
inhibition in vivo at 30 mg/kg [2]: 74%
ED50 [3]: < 30 mg/kg

S=C(N1CCOCC1)C1(c2ccccn2)CCCS1 (centres undefined)
Protection [1]: 83%
inhibition in vivo at 30 mg/kg [2]: 54%
ED50 [3]: ≤ 30 mg/kg

CCCCCCCCCCCC/N=C(\S)C1(c2ccccn2)CCCS1 (centres undefined)
inhibition in vivo at 30 mg/kg [2]: 0%
ED50 [3]: > 30 mg/kg
Protection [4]: 0%

CC/N=C(\S)C1(c2ccccn2)CCCS1 (centres undefined)
Protection [5]: 50%
ED50 [6]: 1.6 mg/kg

CCCCc1ccnc(C2(/C(S)=N/C)CCCS2)c1 (centres undefined)
Protection [1]: 100%
inhibition in vivo at 30 mg/kg [2]: 78%
ED50 [3]: < 30 mg/kg

N=C(S)C(c1ccccc1)c1ccccn1 (centres undefined)
ED50 [7]: 5.5 mg/kg

S=C(NCc1ccccc1)C1(c2ccccn2)CCCS1 (centres undefined)
Protection [1]: 100%
inhibition in vivo at 30 mg/kg [2]: 58%
ED50 [3]: ≤ 30 mg/kg

C/N=C(\S)C1(c2ccccn2)OCCCS1 (centres undefined)
Protection [8]: 50%
ED50 [3]: 1.6 mg/kg

C/N=C(\S)C1(c2cccnn2)CCCS1 (centres undefined)
Protection [1]: 100%

CN(C)CCC/N=C(\S)C1(c2ccccn2)CCCS1 (centres undefined)
Protection [1]: 0%
ED50 [3]: > 30 mg/kg
inhibition in vivo at 30 mg/kg [9]: 0%

NC(=S)C1(c2ccccn2)CCCS1 (centres undefined)
Protection [1]: 100%
ED50 [10]: 3.2 mg/kg

CN(C)CC/N=C(\S)C1(c2ccccn2)CCCS1 (centres undefined)
Protection [1]: 16%
ED50 [3]: > 30 mg/kg
inhibition in vivo at 30 mg/kg [9]: 0%

C/N=C(\S)C1(c2ccccn2)SCCCS1
Protection [5]: 50%
ED50 [3]: 5.7 mg/kg

CCCCCCC/N=C(\S)C1(c2ccccn2)CCCS1 (centres undefined)
Protection [1]: 33%
inhibition in vivo at 30 mg/kg [2]: 0%
ED50 [3]: > 30 mg/kg

S=C(Nc1ccccc1)C1(c2ccccn2)CCCS1 (centres undefined)
inhibition in vivo at 30 mg/kg [11]: 0%
ED50 [3]: > 30 mg/kg

CN1CCN(C(=S)C2(c3ccccn3)CCCS2)CC1 (centres undefined)
Protection [1]: 0%
ED50 [3]: > 30 mg/kg
inhibition in vivo at 30 mg/kg [9]: 8%

C/N=C(\S)C1(c2ccncc2)CCCS1 (centres undefined)
Protection [1]: 83%
inhibition in vivo at 30 mg/kg [2]: 53%
ED50 [3]: ≤ 30 mg/kg

CCCC/N=C(\S)C1(c2ccccn2)CCCS1 (centres undefined)
Protection [12]: 100%
ED50 [13]: 5.5 mg/kg

C/N=C(\S)C1(c2ccc3ccccc3n2)CCCS1 (centres undefined)
Protection [1]: 100%
ED50 [14]: 3 mg/kg

C/N=C(\S)C1(c2cccnc2)CCCS1 (centres undefined)
Protection [1]: 100%
inhibition in vivo at 30 mg/kg [2]: 49%
ED50 [3]: ≥ 30 mg/kg

OCC/N=C(\S)C1(c2ccccn2)CCCS1 (centres undefined)
Protection [1]: 16%
ED50 [3]: > 30 mg/kg
inhibition in vivo at 30 mg/kg [9]: 25%

C/N=C(\S)C1(c2cnccn2)CCCS1 (centres undefined)
Protection [1]: 100%
inhibition in vivo at 30 mg/kg [2]: 38%
ED50 [3]: > 30 mg/kg

C=CCNC(=S)C1(c2ccccn2)CCCS1 (centres undefined)
Protection [1]: 0%
ED50 [3]: > 30 mg/kg
inhibition in vivo at 30 mg/kg [9]: 20%

C/N=C(\S)C1(c2ccccn2)CCCCS1 (centres undefined)
Protection [5]: 100%
ED50 [15]: 2.6 mg/kg

N/N=C(\S)C1(c2ccccn2)CCCS1 (centres undefined)
Protection [1]: 0%
ED50 [3]: > 30 mg/kg
inhibition in vivo at 30 mg/kg [9]: 0%

Cc1cccc(C2(C(=N)S)CCCS2)n1 (centres undefined)
Protection [1]: 100%
inhibition in vivo at 30 mg/kg [2]: 71%
ED50 [3]: < 30 mg/kg

NC(=S)C1(c2ccccn2)SCCCS1
Protection [1]: 100%
ED50 [3]: 2.8 mg/kg

C/N=C(\S)C1(c2ccccn2)CCCO1 (centres undefined)
ED50 [16]: 0.5 mg/kg
Protection [17]: 66%

C/N=C(\S)C1(c2ccc(C)cn2)CCCS1 (centres undefined)
Protection [5]: 60%
ED50 [18]: 5.7 mg/kg

C/N=C(\S)C1(c2cc(C)ccn2)CCCS1 (centres undefined)
Protection [5]: 83%
ED50 [19]: 1 mg/kg

S=C(N1CCCCC1)C1(c2ccccn2)CCCS1 (centres undefined)
Protection [1]: 83%
inhibition in vivo at 30 mg/kg [9]: 30%

CN/C(=N\CCSCc1nc[nH]c1C)NC#N [CIMETIDINE]
ED50 [20]: 30 mg/kg
Protection [1]: 50%

CNC(=S)C1(c2cccc(C)n2)CCCS1 (centres undefined) [LUCARTAMIDE]
Protection [5]: 50%
ED50 [21]: 1.5 mg/kg

CNC(=S)C1(c2ccccn2)CCCS1 (centres undefined) [PICARTAMIDE]
ED50 [22]: 0.4 mg/kg
ED50 [23]: 5.9 mg/kg
Protection [17]: 50%

Cc1cnc2c(c1)CCCC2C(N)=S (centres undefined) [TIQUINAMIDE]
ED50 [24]: 1.6 mg/kg
